Compound activity from PubChem BioAssay.
Kir21 inh = blocks the mouse Kir2.1 inward-rectifier potassium channel. P35561. HEK293-Kir2.1, FluxOR thallium flux fluorescence; stronger effect = lower value. B-score at 10 µM. actives 0.85% (n = 310,000). AID 1672;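 active = fluorescence ratio B-score at or below minus 3 SD of library scores, with starting-brightness B-score within 2 SD, cut at about -4.2 in these data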;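 note: channel flux triggered by added potassium and thallium sulfate stimulus; B-score of peak minus minimum fluorescence over baseline after thallium stimulus; more negative B-score means stronger Kir2.1 block with less thallium influx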
KCNK9 inh-1 = inhibitors of human KCNK9 two-pore domain potassium channel; B-score at 10 µM; HEK293 KCNK9, FluxOR thallium flux fluorescence; stronger effect = lower value; AID 488922; actives 1.2% (n = 310,000); Q9NPC2;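 active = ratio B-score over 3 SD below the library mean, with starting fluorescence within 5 SD of its mean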;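 note: negative B-score means less thallium flux so channel inhibition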
KCNQ1 block = blocks the human KCNQ1 potassium channel; CHO-K1 KCNQ1, FluxOR thallium flux fluorescence; stronger effect = higher value; P51787; B-score at 10 µM; actives 1.3% (n = 310,000);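 active = compounds whose thallium flux B-score, printed positive for inhibition, exceeds three library SD while starting fluorescence stays within three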;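 note: channel opened by potassium depolarization with thallium stimulus after 20 min compound exposure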
KCNQ1 pot = potentiators or activators of human KCNQ1 potassium channel | P51787 | CHO-K1 KCNQ1, thallium flux FluxOR fluorescence; stronger effect = higher value | B-score at 10 µM | actives 0.35% (n = 310,000);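 active = fluorescence ratio B-score, a plate-corrected score, at least three library SD, with initial intensity B-score within 5 SD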
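Assay system: stable KCNQ1 CHO-K1 line; medium: assay buffer, equal DMSO in all wells; timing: 90 min dye loading and 20 min compound exposure, both at room temperature; technique: kinetic FluxOR thallium fluorescence, 10-s 1-Hz baseline, 110-s post-stimulus read; read-out basis: B score of baseline-normalized fluorescence ratio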
KCNK3 block = human KCNK3 channel inhibition, primary screen; CHO-KCNK3 thallium flux, FluxOR fluorescence; stronger effect = lower value; B-score at 10 µM; actives 0.84% (n = 340,000); AID 602410;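 active = B-score under library mean minus 4 SD, starting fluorescence ratio at most library mean plus 5 SD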;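 note: more negative B-score means stronger inhibition of thallium flux through KCNK3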
hERG rescue = compounds protecting human hERG from proarrhythmic drug block | Q12809 | CHO-hERG, FluxOR thallium flux, dofetilide IC70 present | activation (rescue from dofetilide block), less the hit threshold, % at 10 µM | actives 0.51% (n = 310,000) | AID 1511;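 active = activation above the mean of controls blocked by dofetilide plus 5 SD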;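 note: thallium influx through hERG after potassium depolarization seen as dye fluorescence rise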
hERG ctr = hERG (human) inhibition as Kir2.1 counter-screen; AID 2236; inhibition, % at 10 µM; actives 20% (n = 320); hERG-expressing cells, thallium flux; shares compounds with Kir21 inh;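 note: host cells are CHO cells stably expressing hERG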
KCNK9 inh-2 = tests whether Kir2.1 inhibitors also affect human KCNK9. shares compounds with Kir21 inh. KCNK9-expressing cells, ion flux inhibition. inhibition, % at 10 µM. actives 5% (n = 320)
Kir21 ephys inh = inhibitors of mouse Kir2.1 potassium channel; shares compounds with Kir21 inh; Kir2.1 cells, automated patch-clamp current inhibition; inhibition, % at 25 µM; actives 71% (n = 320)
KCNQ1 inh valid = confirmation of human KCNQ1 potassium channel inhibitors; shares compounds with KCNQ1 block; KCNQ1 cell line, FluxOR thallium flux fluorescence; inhibition, % at 10 µM; actives 93% (n = 1,600);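 active = primary screen active, with duplicate mean exceeding buffer control mean plus 3 SD of buffer wells, cut at about 28% in these data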;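 note: 0% = buffer control ratio and 100% = XE991 inhibitor control ratio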
CHO Tl flux = counter-screen for KCNQ1 inhibitors: effect in parental CHO cells. shares compounds with KCNQ1 block. parental CHO-K1, FluxOR thallium flux fluorescence ratio; stronger effect = lower value; zero means no signal rise above baseline. fluorescence ratio (Tl flux) at 10 µM. actives 21% (n = 1,600);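 active = mean of duplicate thallium-flux fluorescence ratios in parental host cells more than 5 SD below the buffer control mean, cut at about 0.38 in these data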;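 note: ratio is peak minus minimum fluorescence divided by baseline fluorescence; actives read low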
KCNQ2 inh = rat KCNQ2 inhibition in KCNQ1 inhibitor specificity screen; shares compounds with KCNQ1 block; KCNQ2 cells, FluxOR thallium flux fluorescence; inhibition, % at 10 µM; actives 71% (n = 1,600);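 active = mean percent inhibition of the KCNQ2 thallium signal more than 5 SD above the buffer-only control wells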;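 note: KCNQ2 expressed in CHO cells; 0% = buffer control wells and 100% = XE-991 inhibitor control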
KCNQ1-KCNE1 inh = selectivity of KCNQ1 inhibitors: inhibition of human KCNQ1/KCNE1 channel; shares compounds with KCNQ1 block; KCNQ1/KCNE1 cells, FluxOR thallium flux fluorescence; inhibition, % at 10 µM; actives 77% (n = 1,600);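 active = mean percent inhibition of duplicate wells above the buffer-only control mean plus 3 SD of those controls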;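 note: 0% = buffer only wells and 100% = XE-991 inhibitor control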
An asterisk follows results filed as active; i = inactive; . = no result given. Most compounds without a hit are left out; they make up all but 3.7% or so of the library. Unless noted, the rule behind the calls is not given here.

SMILES	Kir21 inh	KCNK9 inh-1	KCNQ1 block	KCNQ1 pot	KCNK3 block	hERG rescue	others
COc1cc(CN2CCCC(C(=O)c3sccc3C)C2)cc(OC)c1O (centres undefined)	-0.03	i	i	i	i	-7
CCN(CC)C(=O)c1ccc(NC(=O)CCCSc2ccccc2)cc1	-0.27	i	i	i	i	-15
Cn1c(O)c(N=Nc2cccc(S(=O)(=O)N3CCOCC3)c2)c(=O)n(C)c1=O	-0.03	i	i	i	i	-1
COc1cc(OC)c(OC)cc1CNCCc1cccc(F)c1	-0.94	i	i	i	i	-4
CCc1ccc(CNCCc2c[nH]c3ccccc23)cc1	-15*	i	i	i	i	-10	hERG ctr=53%*;KCNK9 inh-2=i;Kir21 ephys inh=60%*
CC1(C)OC(c2ccccc2)=C/C(=C/C=C2C(=O)NC(=S)NC2=O)O1	-3.3	i	15*	i	.	-18	KCNQ1 inh valid=82*;CHO Tl flux=0.34*;KCNQ2 inh=i;KCNQ1-KCNE1 inh=i
CC(C)(C)c1nc(N2CCN(C(=O)c3ccco3)CC2)c2nnn(Cc3ccccc3Cl)c2n1	0.28	i	7*	i	i	-12	KCNQ1 inh valid=116*;CHO Tl flux=0.36*;KCNQ2 inh=101%*;KCNQ1-KCNE1 inh=136%*
c1ccc(-c2ccc(-c3n(-c4ccccn4)c4ccccc4[n+]3-c3ccccn3)cc2)cc1	-1.5	i	9*	i	i	-31
Fc1ccc(C(OCCN2CCCC2)c2ccc(Br)cc2)cc1 (centres undefined)	-8.4*	i	i	i	i	-18	hERG ctr=70%*;KCNK9 inh-2=i;Kir21 ephys inh=i
CN(C)c1cc[n+](CC(O)C[n+]2ccc(N(C)C)cc2)cc1	-0.15	i	i	i	i	-6
CCCCn1c(=O)c(C=Nc2cc([N+](=O)[O-])ccc2OC)c(O)n(CCCCl)c1=O	0.75	i	i	i	i	-4
COc1ccccc1CN1CCN(C(=O)COc2cccc(C)c2)CC1	0.75	i	i	i	i	-6
CCCCCCn1c(=O)c(C(=O)Nc2ncccc2O)c(O)c2ccccc21	1.1	i	7*	i	i	-6	KCNQ1 inh valid=58*;CHO Tl flux=0.43;KCNQ2 inh=62%*;KCNQ1-KCNE1 inh=50%*
CCc1ccc(CNCCc2ccc(F)cc2)cc1	-0.49	i	i	i	i	-9
COc1ccc(CNCCc2c[nH]c3ccccc23)c(OC)c1C	-8.4*	i	i	i	i	-7	hERG ctr=i;KCNK9 inh-2=i;Kir21 ephys inh=4.1%*
Nc1cc(C(=O)Nc2ccc(Cl)cc2)ccc1N1CC2CC(C1)c1cccc(=O)n1C2 (centres undefined)	-0.92	i	i	i	i	-14
CCCCCn1c(=O)c(C(=O)Nc2ccccc2)c(O)c2ccccc21	-0.71	i	i	i	i	0
O=C(Nc1ccccc1)c1c(O)c2c(n(Cc3ccco3)c1=O)CCCC2	-0.06	i	i	i	i	-1
CN(C)CCOC(=O)c1cn(Cc2ccccc2)c2ccccc12	-7*	i	i	i	i	-3	hERG ctr=53%*;KCNK9 inh-2=i;Kir21 ephys inh=33%*
O=C1NC(=O)N(c2ccc3c(c2)OCO3)C(=O)/C1=C\c1ccc(-c2ccccc2C(=O)O)o1	-0.18	i	i	i	i	-2
CCOc1ccc(Cl)cc1CNCCc1ccccc1F	-8.9*	i	i	i	i	-5	hERG ctr=i;KCNK9 inh-2=i;Kir21 ephys inh=52%*
COc1ccc(CNCCc2ccc3c(c2)OCO3)cc1Br	-12*	i	i	i	i	-7	hERG ctr=46%*;KCNK9 inh-2=i;Kir21 ephys inh=82%*
Cc1ccccc1NC(=O)c1cc(-c2ccccc2)n(CCCN2CCOCC2)c1C	1.5	i	i	i	i	-8
COC(=O)C1C(C(=O)O)C2(Cl)C(Cl)=C(Cl)C1(Cl)C2(Cl)Cl (centres undefined)	.	.	.	.	i	.
Oc1ccc(/C=N/NP(=S)(c2ccccc2)c2ccccc2)c(O)c1O	-1.1	i	i	i	i	-12
SMILES	Kir21 inh	KCNK9 inh-1	KCNQ1 block	KCNQ1 pot	KCNK3 block	hERG rescue	others
Oc1cc(Cl)ccc1Oc1ccc(Cl)cc1Cl	1.2	-7.3*	9*	i	i	-6	KCNQ1 inh valid=52*;CHO Tl flux=0.46;KCNQ2 inh=i;KCNQ1-KCNE1 inh=86%*
O=C1NC(=O)C(=Cc2ccc(-c3cc(Cl)ccc3[N+](=O)[O-])o2)C(=O)N1	-0.33	i	i	i	i	24*
CCCCCCn1c(=O)c(C(=O)Nc2cnccn2)c(O)c2ccccc21	0.74	i	9*	i	i	-12	KCNQ1 inh valid=44*;CHO Tl flux=0.5;KCNQ2 inh=i;KCNQ1-KCNE1 inh=i
CCCCn1c(=O)c(C(=O)NCc2ccccc2OC)c(O)c2ccccc21	0.93	i	7*	i	i	-10	KCNQ1 inh valid=56*;CHO Tl flux=0.47;KCNQ2 inh=76%*;KCNQ1-KCNE1 inh=48%*
Cc1ccc(NC(=O)c2cc(-c3ccccc3)n(CCCN3CCOCC3)c2C)cc1	-2.4	i	6*	i	i	-8	KCNQ1 inh valid=81*;CHO Tl flux=0.45;KCNQ2 inh=62%*;KCNQ1-KCNE1 inh=125%*
Fc1cccc(F)c1-c1nc(-c2ccc(Cl)cc2)no1	0.67	i	i	i	i	-3
